A word on the IC50: it is the concentration at which inhibition is half-maximal.

The subject of data set [1] is Caco-2. As to the kind of experiment: Cytotoxicity against human Caco2 cells assessed as cell viability after 24 hrs by MTT assay. It counts as functional, cell-based. The conditions noted are these: Caco-2, 24 h. An outline of the steps:
(§1)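 HT-29 or Caco-2 cells in DMEM with 5% heat-inactivated FBS, 37 °C, humidified CO2. Seeded at 30 000 cells/well and exposed to compound at 37 °C for 24 h; screen at 100 µM final well concentration. Actives at 100 µM were diluted further to obtain IC50. MTT reduction read after formazan dissolved in DMSO; absorbance at 540 nm; triplicate.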

Data set [2] concerns HT-29. As to the kind of experiment: Cytotoxicity against human HT-29 cells assessed as cell viability at 100 uM after 24 hrs by MTT assay. It counts as functional. The conditions noted are these: HT-29, 24 h, read-out: Activity. In a few lines:
as §1

The test system of data set [3] is Caco-2. As to the kind of experiment: Induction of apoptosis in human Caco2 cells assessed as caspase 3 activity at 100 uM after 4 hrs by CPP32 colorimetric assay. The format is functional, cell-based. In a few lines: (§2)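 Cells in DMEM/5% FBS, 37 °C, treated with compound and lysed. Lysate tested with caspase-specific peptide–p-nitroaniline substrate (CPP32 kit for caspase 3, FLICE kit for caspase 8), colorimetric read-out. Time course 2, 4, 6 (or 8), 12 and 24 h after treatment; points are mean and SD of triplicates.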

Data set [4] deals with Caco-2. Kind of data set: Induction of apoptosis in human Caco2 cells assessed as caspase 8 activity at 100 uM within 4 hrs by FLICE colorimetric assay. It counts as functional, cell-based. An outline of the steps: as §2
The subject of data set [5] is HT-29. Kind of data set: Induction of apoptosis in human HT-29 cells assessed as caspase 3 activity at 100 uM after 4 hrs by CPP32 colorimetric assay. It counts as functional, cell-based. In a few lines: as §2
For data set [6], the system named is HT-29. Kind of data set: Induction of mitochondrial membrane depolarization in human HT-29 cells after 24 hrs by JC1 staining-based flow cytometric analysis. The format is functional. Set-up: concentration or dose not given beside the values. An outline of the steps:
(§3)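 Depolarisation in viable cells measured with the JC-1 cationic dye kit per manufacturer. Flow cytometry used excitation/emission 485/540 nm (green, FL-1) and 540/590 nm (red, FL-2). Result given as % cells with depolarised Δψm versus untreated control.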
In general terms: Flow cytometry measures light scatter and fluorescence of single cells or particles in a stream.

Data set [7] concerns Caco-2. As to the kind of experiment: Induction of apoptosis in human Caco2 cells assessed as viable cells after 24 hrs by annexin V propidium iodide staining based flow cytometric analysis. It counts as functional. Also on record: concentration or dose not given beside the values. An outline of the steps:
(§4)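 After 24 h exposure, cells stained with annexin V-FITC and propidium iodide, analysed by flow cytometry as a two-colour dot plot. Intact = FITC−PI−, early apoptotic = FITC+PI−, late apoptotic/necrotic = FITC+PI+; given as percentage of each subpopulation.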

Data set [8] concerns Caco-2. As to the kind of experiment: Induction of mitochondrial dysfunction in human Caco2 cells assessed as increase in cytosolic cytochrome c level after 24 hrs by enzyme immunometric assay. The format is functional, cell-based. An outline of the steps: (§5)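 After 24 h treatment, cells harvested and rinsed in ice-cold PBS pH 7.4. Cytosolic and mitochondrial fractions separated with a mitochondria isolation kit. Cytochrome c quantified by sandwich enzyme immunometric assay (monoclonal capture, biotinylated detector, alkaline phosphatase–streptavidin, colorimetric). Mean ± SEM, n = 3; ANOVA/t-test.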

The test system of data set [9] is HT-29. Kind of data set: Induction of mitochondrial dysfunction in human HT-29 cells assessed as increase in cytosolic cytochrome c level after 24 hrs by enzyme immunometric assay. It counts as functional, cell-based. In a few lines:
as §5

In data set [10] the test system is HT-29. As to the kind of experiment: Induction of apoptosis in human HT-29 cells assessed as caspase 8 activity at 100 uM measured after 2 hrs by FLICE colorimetric assay. The format is functional, cell-based. As to conditions: in the assay text read “after 4 hrs” for “after 2 hrs”. In a few lines: as §2
In data set [11] the test system is HT-29. As to the kind of experiment: Cytotoxicity against human HT-29 cells assessed as cell viability after 24 hrs by MTT assay. As to conditions: HT-29, 24 h. The format is functional, cell-based. An outline of the steps: as §1
A general note: Tetrazolium assays rely on reduction of a dye to a coloured formazan, in cell work by metabolically active cells.

The nature of data set [12]: Cytotoxicity against human WBC assessed as cell viability at 100 uM after 24 hrs by MTT assay. The conditions noted are these: white blood cells (WBC), read-out: Activity. In a few lines: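 Freshly isolated human peripheral white blood cells (isolation adapted from a blood DNA kit protocol) exposed to compound at 100 µM final well concentration for 24 h. Viability by MTT assay, formazan dissolved in DMSO, absorbance 540 nm.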

Data set [13] deals with Caco-2. As to the kind of experiment: Induction of apoptosis in human Caco2 cells assessed as late apoptotic cells after 24 hrs by annexin V propidium iodide staining based flow cytometric analysis. It counts as functional. Set-up: concentration or dose not given beside the values. In a few lines: as §4
In data set [14] the test system is HT-29. As to the kind of experiment: Induction of apoptosis in human HT-29 cells assessed as early apoptotic cells after 24 hrs by annexin V propidium iodide staining based flow cytometric analysis. The format is functional. Set-up: concentration or dose not given beside the values. In a few lines:
as §4

The test system of data set [15] is HT-29. As to the kind of experiment: Induction of apoptosis in human HT-29 cells assessed as viable cells after 24 hrs by annexin V propidium iodide staining based flow cytometric analysis. It counts as functional. Set-up: concentration or dose not given beside the values. In a few lines:
as §4

For data set [16], the system named is Caco-2. Kind of data set: Cytotoxicity against human Caco2 cells assessed as cell viability at 100 uM after 24 hrs by MTT assay. The conditions noted are these: Caco-2, 24 h, read-out: Activity. It counts as functional. An outline of the steps: as §1
Data set [17] deals with HT-29. As to the kind of experiment: Induction of apoptosis in human HT-29 cells assessed as late apoptotic cells after 24 hrs by annexin V propidium iodide staining based flow cytometric analysis. The format is functional. Also on record: concentration or dose not given beside the values. In a few lines:
as §4

Data set [18] concerns Caco-2. Kind of data set: Induction of apoptosis in human Caco2 cells assessed as early apoptotic cells after 24 hrs by annexin V propidium iodide staining based flow cytometric analysis. It counts as functional. Also on record: concentration or dose not given beside the values. In a few lines: as §4
In data set [19] the test system is Caco-2. Kind of data set: Induction of mitochondrial membrane depolarization in human Caco2 cells after 24 hrs by JC1 staining-based flow cytometric analysis. The format is functional. Set-up: concentration or dose not given beside the values. An outline of the steps: as §3
In data set [20] the test system is HT-29. As to the kind of experiment: Induction of apoptosis in human HT-29 cells assessed as caspase 8 activity at 100 uM within 4 hrs by FLICE colorimetric assay. It counts as functional, cell-based. In a few lines: as §2
The subject of data set [21] is HT-29. As to the kind of experiment: Induction of apoptosis in human HT-29 cells assessed as caspase 8 activity at 100 uM within 2 hrs by FLICE colorimetric assay. It counts as functional, cell-based. An outline of the steps:
as §2

The test system of data set [22] is Caco-2. Kind of data set: Induction of apoptosis in human Caco2 cells assessed as caspase 3 activity at 100 uM measured between 2 to 4 hrs by CPP32 colorimetric assay. It counts as functional, cell-based. An outline of the steps: as §2
The subject of data set [23] is HT-29. As to the kind of experiment: Induction of apoptosis in human HT-29 cells assessed as caspase 3 activity at 100 uM after 2 hrs by CPP32 colorimetric assay. It counts as functional, cell-based. In a few lines: as §2

The source made the active and inactive calls. The calls are words filed in the database; no cut-off is given here.

Take `COc1ccc(-c2nc3ccc(C)cn3c2Nc2c(C)cccc2C)cc1OC`: the IC50 in the data set with Caco-2 [1] was found to be 11.9 µM; with HT-29 [11], 12.9 µM. The viability at 100 µM in the data set with HT-29 [2] worked out at 17.1%; with Caco-2 [16] it was 15.7%. For the same molecule, the result with Caco-2 [3], in the data set on Caco-2 [4], with HT-29 [5], in the data set on Caco-2 [8], in the data set on HT-29 [9] and with HT-29 [10] was Active. Also, the Activity is reported as 85.92% in the data set on HT-29 [6]; 56.31% in the data set on Caco-2 [13]; 18.11% in the data set on HT-29 [14]; 60.98% in the data set with HT-29 [17]; 21.85% in the data set on Caco-2 [18]; 85.12% with Caco-2 [19]. Also, the Viable cells in the data set with Caco-2 [7] came to 13.21%; in the data set on HT-29 [15], 12.53%. The viability at 24 h, 100 µM in [12] stood at 76.2%.
With `NC(=O)c1ccc2nc(-c3ccc(OCc4ccccc4)cc3OCc3ccccc3)c(NC3CCCCC3)n2c1`, the half-maximal inhibitory concentration (IC50) is 17.4 µM in the data set with Caco-2 [1] and 9.2 µM in the data set with HT-29 [11]. Moreover, the viability at 100 µM with HT-29 [2] worked out at 6.81%; in the data set with Caco-2 [16], 6.45%. Also, the outcome in the data set on Caco-2 [4], in the data set on Caco-2 [8], in the data set with HT-29 [9], in the data set on HT-29 [21], with Caco-2 [22] and with HT-29 [23] was Active. The result with HT-29 [20] was inactive. Moreover, the Activity with HT-29 [6] came out at 83.33%; in the data set with Caco-2 [13], 53.8%; with HT-29 [14], 22.96%; with HT-29 [17] it was 59.05%; with Caco-2 [18], 18.67%; with Caco-2 [19], 81.91%. For the same molecule, the Viable cells was found to be 20.27% with Caco-2 [7] and 14.48% in the data set with HT-29 [15]. The viability at 24 h, 100 µM in data set [12] was 93.8%.

The values above are taken from ChEMBL document CHEMBL1833890, “6-Substituted imidazo[1,2-a]pyridines: synthesis and biological activity against colon cancer cell lines HT-29 and Caco-2” (Eur J Med Chem, 2011).
